Results taken from publication PMC10319625 (PNAS Nexus, 2023).
pIC50: −log10 of the molar value. Read-outs that look alike come from different tables or passages of the source.

Assays:
[1] = test system: liver and kidney of KSN/Slc nude mice; assay: Histopathological analysis of liver and kidney, tumor-free mice; type: in vivo, mouse; conditions: 10 days treatment
Summary of the method: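 Tumor-free KSN/Slc nude mice received saline, test compound or cisplatin for 10 days on the xenograft regimen. Liver and kidney sections were HE-stained for histopathology. Glomerulus area was measured (mean ± SD, n = 15 sections from 3 mice) and compared by one-way ANOVA with Tukey's test.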

[2] = Mouse xenograft model, body weight; type: in vivo; conditions: 3 µmol/kg cAQ-mBen or 30 µmol/kg CDDP, every 2 days for 5 times
Summary of the method: (§1)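 SAS cells were inoculated subcutaneously into KSN/Slc nude mice. From day 7 after inoculation (day 0), mice received saline, 3 µmol/kg test compound or 30 µmol/kg cisplatin intraperitoneally every 2 days, 5 times. Tumor volume and body weight were recorded at set points to day 10 (n = 9 control and test, n = 8 cisplatin). Statistics: two-way ANOVA with Tukey's test.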

[3] = test system: primary mouse bone marrow cells (BMCs); assay: Cell proliferation assay; type: cell-based; conditions: BMC (normal cells), 48 h
[4] = test system: SAS cells xenograft tumors in KSN/Slc nude mice; assay: Mouse xenograft model, tumor volume; type: in vivo; conditions: 3 µmol/kg cAQ-mBen or 30 µmol/kg CDDP, peritoneally every 2 days for 5 times
Summary of the method: as §1

[5] = test system: SAS cells; assay: Annexin V/PI staining; type: cell-based, human; conditions: 5 µM cAQ-mBen or 50 µM CDDP, 24 h
Summary of the method: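 SAS cells were exposed for 24 h to 5 µM test compound or to 50 µM cisplatin (positive control), then stained with annexin V-FITC and propidium iodide. Positive cells are expressed as % of total cell number per field. Values are mean ± SD of total apoptotic cells (n = 5), compared by one-way ANOVA with Tukey's test.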

[6] = test system: Ca9-22; assay: Cell proliferation assay; type: cell-based, human; conditions: Ca9-22, 48 h
[7] = test system: SAS; assay: Cell proliferation assay; type: cell-based, human; conditions: 48 h
[8] = type: in vivo, mouse; conditions: day 10 of treatment, versus negative control
[9] = test system: HeLa; assay: Cell proliferation assay; type: cell-based, human; conditions: 48 h
[10] = test system: SAS cells; assay: Western blot analysis of caspase-3 and PARP-1 cleavages; type: cell-based, human; conditions: 5 µM cAQ-mBen or 50 µM CDDP, 12 or 24 h
[11] = test system: PANC-1 and MIA PaCa-2; conditions: human pancreatic cancer cell lines, cited from earlier work

## N.N.[Cl][Pt][Cl] [CDDP, cis-diamminedichloroplatinum(II)]
[1]
  cell arrangement and size of the glomerulus in the kidney: significant condensation of the glomerulus area
[2]
  body weight of mice: considerably reduced
[3]
  pIC50: 5.89
[4]
  increase in the tumor volume: significantly suppressed
[5]
  Anx Alone(%), cells positive for annexin V, % of total cell count, Mean: 24.0%
  PI (%), cells positive for PI signal, % of total cell count, Mean: 18.5%
[6]
  pIC50: 4.56
[7]
  pIC50: 5.37
[8]
  physiological indices of serum (BUN, UA, AST, ALT, CRE, and γ-GTP levels): substantial increase
[9]
  pIC50: 6.30
[10]
  digestion of PARP-1 and caspase-3: observed in a time-dependent manner

## O=C1c2ccc3c4c(c(NCCN5CCCC5)cc(c24)C(=O)N1CCCN1CCOCC1)C(=O)N(CCCN1CCOCC1)C3=O [CM03]
[11]; after 6 h
  expression of hTERT: remained downregulated

## O=C1c2cc(-c3ccc(CN4CCCC4)cc3)c3c4c(cc(NCCN5CCCC5)c(c24)C(=O)N1CCCN1CCOCC1)C(=O)N(CCCN1CCOCC1)C3=O [SOP1812]
[11]; after 24 h
  expression of hTERT: remained downregulated
